Test results published in PMC10441371 (bioRxiv, 2023).
“Also recorded” adds a separate entry of the source. Counter-ions that a name gives are not always drawn. Like-named read-outs stand apart in the source and are kept apart here.

Columns and labels:
[1] = type: in vivo, Sprague Dawley rats; conditions: for Levels in liver, mean (SD): wet weight; for Detection in the brain: PCB 52 exposed rats
[2] = test system: estrogenic activity; conditions: ref Kitamura et al., 2005; cited from earlier work
[3] = test system: SULT2A1; conditions: ref Parker et al., 2018; cited from earlier work
[4] = test system: thyroid hormone receptor; conditions: ref Kitamura et al., 2005; cited from earlier work
[5] = test system: SH-SY5Y cell line; conditions: ref Rodriguez et al., 2018; cited from earlier work
[6] = test system: SULT1E1; conditions: ref Parker et al., 2018; cited from earlier work
[7] = test system: N27 cell line; conditions: ref Rodriguez et al., 2018; cited from earlier work
[8] = General toxicity: body and organ weights after IP exposure; type: in vivo, Sprague Dawley rats
In short: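 Rats were female Sprague Dawley, 4–5 weeks old and 75–100 g, acclimated 1 week. Each received a single IP dose of corn oil vehicle or test compound at 1, 10 or 100 mg/kg BW. Body weight was recorded at 5 time points over 3 weeks. After CO2 euthanasia, liver, spleen and thymus were excised; liver weight was adjusted for body weight. Groups were compared by one-way ANOVA with Tukey, p<0.05.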

[9] = male rats, single IP dose 150 mg/kg BW; ref Parkinson et al., 1983; cited from earlier work
[10] = test system: dopamine and its metabolites, DOPAL and DOPAC; experiment: Dopamine and metabolites analysis in striatum; type: in vivo, Sprague Dawley rats; conditions: different doses of PCB 52 IP, 3 weeks post injection, vs vehicle
In short: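 Female Sprague Dawley rats (4–5 weeks, 75–100 g, acclimated 1 week) got a single IP injection of corn oil or test compound in corn oil at 1, 10 or 100 mg/kg BW. They were euthanized after 3 weeks by CO2 and thoracotomy. Nigrostriatal tissue was homogenized in ice-cold 0.3 M perchloric acid and spun at 10,000 g for 10 min. Supernatant went to capillary HPLC with coulometric detection (guard +350, E1 −150, E2 +200 mV). Values are pmol/mg tissue; ANOVA with Tukey.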

[11] = test system: CYP2B; conditions: PCB 52 exposure; ref Parkinson et al., 1983; cited from earlier work
[12] = test system: endogenous serum metabolites; experiment: Targeted metabolomics of serum samples; type: in vivo, Sprague Dawley rats; conditions: 0 to 100 mg/kg BW IP, 3 weeks
In short: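 In female Sprague Dawley rats, serum was taken 3 weeks after a single IP dose of vehicle or 1–100 mg/kg test compound. Heart blood clotted ≥30 min at room temperature and was spun at 2,500 g (10 min, 4°C). Extracts (solvent:sample 18:1, −20°C 1 h) were methoximated (60°C 1 h), then TMS-derivatized (60°C 30 min). GC-Orbitrap analysis used EI full scan m/z 56.7–850 against a 94-metabolite list. Intensities were total-normalized; data were analyzed by PLS-DA and dose linear regression with Benjamini-Hochberg FDR.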

[13] = 10 mg/kg BW PCB 52 IP, 3 weeks after dosing, N = 3
[14] = 100 mg/kg BW PCB 52 IP, 3 weeks after dosing, N = 5
[15] = 1, 10 or 100 mg/kg BW IP, 3 weeks, body weight-adjusted, vs vehicle
[16] = no dose-response relationship observed

## Oc1cc(Cl)c(-c2cc(Cl)ccc2Cl)cc1Cl [4-OH-PCB 52, 2,5-dichloro-4-(2,5-dichlorophenyl)phenol]
[1]; [13]
  Levels in liver, mean (SD): 0.15 ng/g
[1]; [14]
  Levels in liver, mean (SD): 0.57 ng/g
[1]
  Detection in the brain: observed in the brain of one animal
[1]; high-dose group (100 mg/kg BW)
  Detection in adipose tissue: detected only in adipose tissue from one animal
[2]
  Estrogenic activity in vitro: low estrogenic activity
[3]
  Inhibition of SULT2A1: inhibitors
[4]
  Affinity for the thyroid hormone receptor: low affinity

## O=S(=O)(O)Oc1cc(Cl)c(-c2cc(Cl)ccc2Cl)cc1Cl [PCB 52 sulfate]
[5]
  Toxicity: low micromolar range
[6]
  Inhibition of SULT1E1: inhibitor
[7]
  Toxicity: low micromolar range
[3]
  Inhibition of SULT2A1: inhibitors

## Clc1ccc(Cl)c(-c2cc(Cl)ccc2Cl)c1 [PCB 52, 2,2',5,5'-Tetrachlorobiphenyl]
[1]; brain (lowest ratio)
  Ratio of mean PCB 52 tissue levels, 100 mg/kg BW vs 10 mg/kg BW dose group: 2.9
[1]; highest ratio among tissues, tissue not given
  Ratio of mean PCB 52 tissue levels, 100 mg/kg BW vs 10 mg/kg BW dose group: 5.6
[1]; liver
  Ratio of mean PCB 52 levels, 10 mg/kg BW vs 1 mg/kg BW dose group: ~7.0 times
[1]; serum
  Ratio of mean PCB 52 levels, 10 mg/kg BW vs 1 mg/kg BW dose group: approximately 4.0 times
[1]; three weeks following the IP injection
  Presence in tissues investigated (adipose, brain, liver, serum): present in all tissues investigated
[8]; 10 mg/kg BW IP, 3 weeks, vs vehicle group, p < 0.05
  Effect on bodyweight-adjusted liver weights: significantly smaller; also recorded: significant decrease
[8]; 1, 10 or 100 mg/kg BW IP, 3-week study, vs vehicle
  Effect on overall body weight: did not affect; also recorded: no significant impact
[8]; [15]
  Effect on spleen weights: did not affect
  Effect on thymus weights: did not affect
[9]
  Bodyweight-adjusted liver weights vs control: not significantly different
[10]
  DOPAC levels in the striatum: no significant differences; also recorded: not significantly different
  DOPAL levels in the striatum: no significant differences; also recorded: not significantly different
  Dopamine levels in the striatum: no significant differences; also recorded: not significantly different
[11]
  CYP2B enzyme activity in the rat liver: induced
[12]
  Serum L-cysteine levels: decreased dose-dependent
  Serum L-histidine levels: dose-dependent increase
  Serum cytosine levels: decreased dose-dependent
  Serum erythrose levels: decreased dose-dependent
  Serum glycine levels: dose-dependent increase
  Serum orotic acid levels: decreased dose-dependent
  Serum sphingosine levels: decreased dose-dependent
[12]; [16]
  Serum linoleic acid levels: significantly affected
  Serum thymine levels: significantly affected
[12]; out of the 81 metabolites included, raw p-values < 0.05
  Number of significantly altered serum metabolites: 9

## Oc1cc(Cl)cc(-c2cc(Cl)ccc2Cl)c1Cl [X1-PCB 52, 2,2’,5,5’-tetrachlorobiphenyl-3-ol]
[1]; 10 mg/kg BW PCB 52 IP, 3 weeks after dosing
  Estimated mean level in the serum: 0.07 ng/kg BW
[1]; [13]
  Levels in liver, mean (SD): 0.28 ng/g
[1]; [14]
  Levels in serum, mean (SD): 0.69 ng/g
  Levels in liver, mean (SD): 0.85 ng/g
[1]
  Detection in the brain: observed in the brain of one animal
[1]; all other exposure groups (below high dose)
  Detection in adipose tissue: below the LOD
[1]; high-dose group (100 mg/kg BW)
  Detection in adipose tissue: present
